In series [1] the target is T1, Von Hippel-Lindau disease tumor suppressor/Elongin B/Elongin C (Homo sapiens, UniProt P40337). Briefly: Displacement of FAM-labeled HIF-1alpha peptide from VBC (unknown origin) by fluorescence polarization assay. (In general: Polarisation of emitted light reports the rotation of a fluorescent probe.)
Series [2] deals with T2, Von Hippel-Lindau disease tumor suppressor/Elongin B/Elongin C (Homo sapiens) (UniProt P40337+Q15370+Q15369). Briefly: Inhibition of VBC in human HeLa cells assessed as HIF-1alpha stabilization by measuring HIF-1alpha protein levels at 50 uM after 2 hrs by Western blot analysis. Type of series: cell-based. Also on record: scale not given: the % may be the effect or the level left. An outline of the steps:
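HeLa (ATCC) grown in DMEM with 10% FBS, L-glutamine and penicillin/streptomycin at 37 °C; mycoplasma-tested. Treated 2 h in fresh medium, 1% DMSO as vehicle control. Lysed in RIPA buffer with protease inhibitors, SDS-PAGE, nitrocellulose blot. Anti-HIF-1α probed with β-actin as loading control, IRDye 800CW secondary for detection. Levels normalized to a reference VHL inhibitor.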
Background: In western blotting, separated proteins are transferred to a membrane and probed.

The subject of series [3] is HeLa. Briefly: Antiproliferative activity against human HeLa cells assessed as reduction in cell proliferation at 150 uM incubated for 24 to 72 hrs by haemocytometry. Type of series: cell-based.
Series [4] has as its system HeLa. Briefly: Antiproliferative activity against human HeLa cells assessed as reduction in colony formation at 150 uM incubated for 24 hrs by crystal violet staining based assay. It counts as cell-based. Put shortly:
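HeLa cells, 500–2000 per well, seeded one day before exposure to 150 μM compound; 1% DMSO as vehicle control. Medium replaced after 24 h treatment, then grown a further week. Stained with 0.005% crystal violet in 25% methanol for 10 min at room temperature. Colonies counted on scanned plates.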

Series [5] is described as follows: Passive permeability of the compound in pH 7.4 PBS at 10 uM after 5 hrs by UPLC-MS/MS method based PAMPA. Type of series: ADME. Conditions: pH 7.4, 5 h; call rule not given here. An outline of the steps:
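Precoated PAMPA plate with lipid–oil–lipid trilayer filter. Compound at 10 μM in PBS pH 7.4 (≤5% DMSO) in the donor well, PBS in the acceptor well. Held 5 h at room temperature; both compartments quantified by UPLC-MS/MS. Pe calculated from peak areas; data accepted only if recovery exceeded 70%. Propranolol as control.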
(In general: In PAMPA a lipid-coated filter parts donor from acceptor wells.)

Series [6] in a line: Chromatographic hydrophobicity index, log D of the compound at pH 7.4 by HPLC analysis. Type of series: physicochemical. Conditions: buffer. An outline of the steps:
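DMSO stocks (10 mM) diluted to 0.25 mM in 50:50 acetonitrile:water. Run on C18 HPLC at 20 °C, 1 mL/min. Mobile phase 10 mM ammonium acetate pH 7.4 with an acetonitrile gradient. Retention times calibrated against a standard mix of eleven reference compounds, then converted to CHIlogD.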

Series [7] can be described thus: Half life in plasma (unknown origin) at pH 7.4 at 50 uM up to 180 mins by UPLC-MS/MS analysis. Type of series: ADME, cell-free. An outline of the steps:
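Compound at 50 μM incubated at 37 °C in prewarmed plasma buffered to pH 7.4 (70:30 plasma to buffer). Aliquots were taken at 0, 30, 60, 120 and 180 min and quenched in acetonitrile with donepezil internal standard. Samples were centrifuged and analysed by UPLC-MS/MS. The rate constant was fitted as exponential decay of the compound/internal standard peak-area ratio.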

Series [8] can be described thus: Intrinsic clearance in CD1 mouse liver microsomes at 0.5 uM up to 30 mins by UPLC-MS/MS analysis. It counts as ADME, microsome. Conditions: 0.5 h. Put shortly: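 Compound at 0.5 μM with female CD1 mouse liver microsomes (0.5 mg/mL) in 50 mM potassium phosphate pH 7.4, started with excess NADPH. Samples quenched in acetonitrile at 0, 3, 6, 9, 15 and 30 min; UPLC-MS/MS against internal standard. Decay rate constant converted to CLi assuming 52.5 mg microsomal protein/g liver. Verapamil as assay control.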

Series [9] has as its target T1, Von Hippel-Lindau disease tumor suppressor/Elongin B/Elongin C.
The target in series [10] is T2, Von Hippel-Lindau disease tumor suppressor/Elongin B/Elongin C (Homo sapiens). Briefly: Binding affinity to VBC (unknown origin) assessed as association rate constant at 50 uM after 60 secs at 10 degC by surface plasmon resonance assay. It counts as protein-complex assay. An outline of the steps: (§1)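 SPR on a Biacore T100 at 10 and 20 °C against VBC complex. Ligand stock 50 μM in DMSO, 2-fold serial dilutions in SPR buffer (20 mM HEPES, 150 mM NaCl, 1 mM DTT, 0.005% Tween P20, pH 7.0). Kd taken as koff/kon.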

Series [11] has the same target. Briefly: Binding affinity to VBC (unknown origin) assessed as dissociation rate constant at 50 uM after 160 secs at 10 degC by surface plasmon resonance assay. It counts as protein-complex assay. Put shortly: as §1
Series [12] shares this target. Briefly: Binding affinity to VBC (unknown origin) assessed as association rate constant at 50 uM after 60 secs at 20 degC by surface plasmon resonance assay. Type of series: protein-complex assay. Put shortly:
as §1

Series [13] has the same target. Briefly: Binding affinity to VBC (unknown origin) assessed as dissociation rate constant at 50 uM after 160 secs at 20 degC by surface plasmon resonance assay. Type of series: protein-complex assay. An outline of the steps: as §1
Series [14] concerns the target T1, Von Hippel-Lindau disease tumor suppressor/Elongin B/Elongin C. This is another data set of the same source.
Series [15] has the same target. This is another data set of the same source.
The target of series [16] is T2, Von Hippel-Lindau disease tumor suppressor/Elongin B/Elongin C (Homo sapiens).
Series [17] has the same target. The source holds these as a separate data set.

The source of these data is ChEMBL document CHEMBL4219039, “Group-Based Optimization of Potent and Cell-Active Inhibitors of the von Hippel-Lindau (VHL) E3 Ubiquitin Ligase: Structure-Activity Relationships Leading to the Chemical Probe …” (J Med Chem, 2018).

T1 sequence (P40337 whole entry, looked up): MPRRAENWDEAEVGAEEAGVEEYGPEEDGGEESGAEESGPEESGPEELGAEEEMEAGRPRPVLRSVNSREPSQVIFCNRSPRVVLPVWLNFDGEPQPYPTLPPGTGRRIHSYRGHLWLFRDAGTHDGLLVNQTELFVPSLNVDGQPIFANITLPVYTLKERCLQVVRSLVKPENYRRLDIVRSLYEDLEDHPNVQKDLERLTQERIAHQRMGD
T2 sequence (P40337 whole entry, looked up): as above
T2 sequence (Q15369 whole entry, looked up): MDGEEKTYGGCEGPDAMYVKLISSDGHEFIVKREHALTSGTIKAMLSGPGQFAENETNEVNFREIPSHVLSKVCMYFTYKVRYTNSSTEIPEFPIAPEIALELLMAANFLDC
T2 sequence (Q15370 whole entry, looked up): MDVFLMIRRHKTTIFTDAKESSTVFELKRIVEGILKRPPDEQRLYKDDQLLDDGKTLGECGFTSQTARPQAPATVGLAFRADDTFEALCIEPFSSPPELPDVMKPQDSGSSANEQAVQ

`Cc1ncsc1-c1ccc(CNC(=O)[C@@H]2C[C@@H](O)CN2C(=O)[C@@H](NC(=O)C(F)(F)F)C(C)(C)C)cc1`: in series [1], binding was put at a Kd of 270 nM. The Activity in series [2] turned out to be 95%.
For `Cc1ncsc1-c1ccc(CNC(=O)[C@@H]2C[C@H](O)CN2C(=O)[C@@H](NC(=O)C2(F)CC2)C(C)(C)C)cc1`, the Activity entry in the series on HeLa [3] and in the series on HeLa [4] was “Toxic” each time.
Regarding `CC(=O)N[C@H](C(=O)N1C[C@H](O)C[C@H]1C(=O)NCc1ccc(-c2scnc2C)cc1)C(C)(C)C`, the Activity in [2] came out at 100%. The permeability in series [5] stood at 0.12 ×10⁻⁶ cm/s. In [6], this molecule displayed a chromatographic logD of 0.9. The half-life at 50 µM in series [7] was above 3 h. Further, the “intrinsic clearance (CLint)” value in [8] was determined as 0.7 mL/min/g.
As to `Cc1ncsc1-c1ccc(CNC(=O)[C@@H]2C[C@@H](O)CN2C(=O)[C@@H](NC(=O)C(Cl)(Cl)Cl)C(C)(C)C)cc1`, in series [1], the affinity, expressed as Kd, was 200 nM. In addition, the Activity in [2] turned out to be 89%.
On to `Cc1ncsc1-c1ccc(CNC(=O)[C@@H]2C[C@@H](O)CN2C(=O)[C@@H](NC(=O)CO)C(C)(C)C)cc1`, for which the Kd in series [1] was 200 nM; in series [9], 105 nM. For the same molecule, the Activity in series [2] came out at 16%. This molecule had a permeability in [5] of 0.01 ×10⁻⁶ cm/s. In addition, in [6], the chromatographic logD was 0.65.
As to `CC(=O)C1(C(=O)N[C@H](C(=O)N2C[C@H](O)C[C@H]2C(=O)NCc2ccc(-c3scnc3C)cc2)C(C)(C)C)CC1`, the Kd in series [1] came to 170 nM; in [9], 106 nM; in [14], 115 nM; in series [15], 97 nM. Moreover, in series [2], the Activity was found to be 156%. The same molecule showed a permeability in [5] of 1.5 ×10⁻⁶ cm/s. Moreover, the chromatographic logD in series [6] worked out at 1.34. Further, the K is 6 ×10⁵ /M/s in series [10], 0.069 s⁻¹ in [11], 8.2 ×10⁵ /M/s in series [12] and 0.169 s⁻¹ in series [13]. Also, in series [7], the half-life at 50 µM was above 3 h. Also, the “intrinsic clearance (CLint)” value in series [8] amounted to 2.5 mL/min/g. In addition, the T1/2 was 10 s in series [16] and 4.1 s in series [17].
`Cc1ncsc1-c1ccc(CNC(=O)[C@@H]2C[C@@H](O)CN2C(=O)[C@@H](NC(=O)CC(C)(C)C)C(C)(C)C)cc1` yielded a Kd in series [1] of 450 nM. Further, in series [2], the Activity turned out to be 65%.
In [1], `Cc1ncsc1-c1ccc(CNC(=O)[C@@H]2C[C@@H](O)CN2C(=O)[C@@H](NC(=O)OC(C)(C)C)C(C)(C)C)cc1` returned a Kd of 6500 nM. For the same molecule, the Activity in [2] is 12%.
Regarding `CC(=O)N(C)[C@H](C(=O)N1C[C@H](O)C[C@H]1C(=O)NCc1ccc(-c2scnc2C)cc1)C(C)(C)C`, the Activity in series [2] amounted to 26%.
Turning to `Cc1ncsc1-c1ccc(CNC(=O)[C@@H]2C[C@@H](O)CN2C(=O)[C@@H](NC(=O)C2(C#N)CC2)C(C)(C)C)cc1`, the results for the Activity (in series [2]; in the series with HeLa [3]; in the series on HeLa [4]) were 190%, “Non-Toxic” and “Non-Toxic”, respectively. In series [5], the permeability amounted to 1.94 ×10⁻⁶ cm/s. In series [6], this molecule came in with a chromatographic logD of 1.4. The molecule also displayed a half-life at 50 µM in [7] above 3 h. Further, the “intrinsic clearance (CLint)” value in series [8] amounted to 3.1 mL/min/g.
Take `CC(=O)N[C@@H](C)C(=O)N1C[C@H](O)C[C@H]1C(=O)NCc1ccc(-c2scnc2C)cc1`: the Activity in [2] came to 12%.
With `Cc1ncsc1-c1ccc(CNC(=O)[C@@H]2C[C@@H](O)CN2C(=O)[C@@H](NC(=O)C2COC2)C(C)(C)C)cc1`, the Kd in series [1] is 320 nM; in series [9], 230 nM. The Activity in series [2] came out at 34%. The same molecule came in with a permeability in series [5] of 0.03 ×10⁻⁶ cm/s. In [6], this molecule yielded a chromatographic logD of 0.71.
The corresponding values for `CC(=O)NC1(C(=O)N[C@H](C(=O)N2C[C@H](O)C[C@H]2C(=O)NCc2ccc(-c3scnc3C)cc2)C(C)(C)C)CC1` are 300 nM, 138 nM, 20%, 0.01 ×10⁻⁶ cm/s and 0.61.
In the same order, the values of `Cc1ncsc1-c1ccc(CNC(=O)[C@@H]2C[C@@H](O)CN2C(=O)[C@@H](NC(=O)C2CC2)C(C)(C)C)cc1` are 170 nM, 132 nM, 105%, 0.61 ×10⁻⁶ cm/s and 1.14.
The molecule `Cc1ncsc1-c1ccc(CNC(=O)[C@@H]2C[C@@H](O)CN2C(=O)[C@@H](NC(=O)C2CC(=O)C2)C(C)(C)C)cc1` returned a Kd in series [1] of 500 nM. For the same molecule, in [2], the Activity turned out to be 28%.
For `Cc1ncsc1-c1ccc(CNC(=O)[C@@H]2C[C@@H](O)CN2C(=O)[C@@H](N2CCCC2=O)C(C)(C)C)cc1`, binding in series [1] was put at a Kd of 1400 nM. Moreover, the Activity in series [2] was 33%.
Turning to `CCC(=O)N[C@H](C(=O)N1C[C@H](O)C[C@H]1C(=O)NCc1ccc(-c2scnc2C)cc1)C(C)(C)C`, the Activity in series [2] was determined as 98%.
`Cc1ncsc1-c1ccc(CNC(=O)[C@@H]2C[C@@H](O)CN2C(=O)[C@@H](NC(=O)C2CCC2)C(C)(C)C)cc1`: the Kd was 250 nM in series [1], 210 nM in series [9], 271 nM in series [14] and 233 nM in series [15]. The Activity in series [2] is 138%. In series [5], this molecule came in with a permeability of 1.16 ×10⁻⁶ cm/s. The same molecule displayed a chromatographic logD in series [6] of 1.3. Moreover, the K worked out at 5.17 ×10⁵ /M/s in series [10], 0.14 s⁻¹ in series [11], 1.1 ×10⁶ /M/s in series [12] and 0.256 s⁻¹ in series [13]. The same molecule showed a half-life at 50 µM in series [7] above 3 h. For the same molecule, in series [8], the “intrinsic clearance (CLint)” value was 3 mL/min/g. In series [16], this molecule showed a T1/2 of 4.95 s.
On to `CC(=O)N1CC(C(=O)N[C@H](C(=O)N2C[C@H](O)C[C@H]2C(=O)NCc2ccc(-c3scnc3C)cc2)C(C)(C)C)C1`, for which binding in series [1] was characterised by a dissociation constant (Kd) of 4900 nM. In addition, the Activity in [2] amounted to 12%.
For the molecule `Cc1ncsc1-c1ccc(CNC(=O)[C@@H]2C[C@H](O)CN2C(=O)[C@@H](NC(=O)C2(C#N)CC2)C(C)(C)C)cc1`, the Activity entry in the series on HeLa [3] and in the series with HeLa [4] was “Non-Toxic” throughout.
In turn, `Cc1ncsc1-c1ccc(CNC(=O)[C@@H]2C[C@@H](O)CN2C(=O)[C@@H](NC(=O)C(C)(C)F)C(C)(C)C)cc1` showed a Kd in series [1] of 770 nM. For the same molecule, the Activity in [2] is 19%.
In the same order, the values of `Cc1ncsc1-c1ccc(CNC(=O)[C@@H]2C[C@@H](O)CN2C(=O)[C@@H](NC(=O)C2(F)CC2)C(C)O)cc1` (single isomer, unassigned) are 370 nM and 46%.

What is called Kd is the constant that tells how readily two partners part at equilibrium. The chromatographic logD is a lipophilicity value derived from retention on a column. A word on the half-life: it is the time in which the quantity being followed falls by half.
